Source: ChEMBL document CHEMBL5649170, “Sustained microglial depletion with CSF1R inhibitor impairs parenchymal plaque development in an Alzheimer's disease model” (Nat Commun, 2019)
Activity calls are given as the source filed them. No cut-off for these calls is given here.

Legend:
[1] = Inhibition of CDK2/CyclinA (unknown origin); parameters: species or system Homo sapiens
[2] = molecular target: Cyclin-dependent kinase 5/CDK5 activator 1 (Homo sapiens, UniProt Q00535); experiment: Inhibition of CDK5_p25 (unknown origin); type: protein-complex assay
[3] = molecular target: Casein kinase I isoform epsilon (Homo sapiens, UniProt P49674); experiment: Inhibition of CSNK1E (unknown origin)
[4] = molecular target: Receptor tyrosine-protein kinase erbB-4 (Homo sapiens, UniProt Q15303); experiment: Inhibition of ERBB4 (unknown origin)
[5] = molecular target: MAP/microtubule affinity-regulating kinase 3 (Homo sapiens, UniProt P27448); experiment: Inhibition of MARK3 (unknown origin)
[6] = molecular target: Phosphatidylinositol 4,5-bisphosphate 3-kinase catalytic subunit gamma isoform (Homo sapiens, UniProt P48736); experiment: Inhibition of PIK3CG (unknown origin)
[7] = molecular target: Ribosomal protein S6 kinase alpha-4 (Homo sapiens, UniProt O75676); experiment: Inhibition of RPS6KA4 (unknown origin)
[8] = molecular target: Serine/threonine-protein kinase Sgk3 (Homo sapiens, UniProt Q96BR1); experiment: Inhibition of SGKL (unknown origin)
[9] = Half-life in dog at 1.00 mg/kg, iv administered as single dose; type: ADME, organism-based, Canis lupus familiaris; conditions: in vivo
Mus musculus [10] = experiment: Antialzheimer activity in 5XFAD mouse assessed as number of Iba positive cells per FOV in microglia at 1200 ppm administered as rodent chow for 5 days by DAPI staining based immunolabeling analysis (reference value: 119 to 154); type: functional; conditions: route po, time 5 day
Mus musculus [11] = experiment: Antialzheimer activity in 5XFAD mouse assessed as average speed at 1200 ppm administered as rodent chow for 10 to 24 weeks by Open field test (reference value: 0.024 to 0.076 meter/s); type: functional; conditions: route po, time 10-24 weeks
Mus musculus [12] = experiment: Antialzheimer activity in 5XFAD mouse assessed as amyloidbeta42 level in detergent insoluble cortex fraction measured per microgram protein at 1200 ppm administered as rodent chow starting from 1.5 months and measured after 4 months by ELISA (reference value: 184693 to 3485624 pg); type: functional; conditions: route po, time 2.5 months, 1825 h
In short: (§1)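 PLX5622 at 1200 ppm in chow given to 5xFAD mice from 1.5 months to 4 or 7 months of age; cortex and thalamus homogenized in TPER (detergent-soluble), pellets re-homogenized in 70% formic acid and spun 100,000 g, 1 h, 4 °C (insoluble); protein by Bradford/Lowry; Aβ species measured by Meso Scale electrochemiluminescence immunoassay, normalized to protein; n = 7–8 per group at 7 months.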

Mus musculus [13] = experiment: Antialzheimer activity in 5XFAD mouse assessed as amyloidbeta40 level in detergent insoluble cortex fraction measured per microgram protein at 1200 ppm administered as rodent chow starting from 1.5 months and measured after 7 months by ELISA (reference value: 615.15 to 39796 pg); type: functional; conditions: route po, time 5.5 months, 4015 h; in short: as §1
Mus musculus [14] = experiment: Antialzheimer activity in 5XFAD mouse assessed as microglial elimination in thalamus by measuring reduction in Thio-S positive plaques at 1200 ppm administered as rodent chow for 14 weeks by Thio-S staining based confocal microscopic analysis; type: functional, organism-based; conditions: route po
[15] = molecular target: T1, Macrophage colony-stimulating factor 1 receptor (Mus musculus) (UniProt P09581); experiment: In vivo inhibition of CSF1R in wildtype mouse assessed as number of GFAP positive cell per FOV in […] cortex at 1200 ppm administered as rodent chow for 10 to 24 weeks by immunolabelling based confocal microscopic analysis (reference value: 17 to 92); type: functional; conditions: route po, time 10-24 weeks
T1 sequence (whole entry): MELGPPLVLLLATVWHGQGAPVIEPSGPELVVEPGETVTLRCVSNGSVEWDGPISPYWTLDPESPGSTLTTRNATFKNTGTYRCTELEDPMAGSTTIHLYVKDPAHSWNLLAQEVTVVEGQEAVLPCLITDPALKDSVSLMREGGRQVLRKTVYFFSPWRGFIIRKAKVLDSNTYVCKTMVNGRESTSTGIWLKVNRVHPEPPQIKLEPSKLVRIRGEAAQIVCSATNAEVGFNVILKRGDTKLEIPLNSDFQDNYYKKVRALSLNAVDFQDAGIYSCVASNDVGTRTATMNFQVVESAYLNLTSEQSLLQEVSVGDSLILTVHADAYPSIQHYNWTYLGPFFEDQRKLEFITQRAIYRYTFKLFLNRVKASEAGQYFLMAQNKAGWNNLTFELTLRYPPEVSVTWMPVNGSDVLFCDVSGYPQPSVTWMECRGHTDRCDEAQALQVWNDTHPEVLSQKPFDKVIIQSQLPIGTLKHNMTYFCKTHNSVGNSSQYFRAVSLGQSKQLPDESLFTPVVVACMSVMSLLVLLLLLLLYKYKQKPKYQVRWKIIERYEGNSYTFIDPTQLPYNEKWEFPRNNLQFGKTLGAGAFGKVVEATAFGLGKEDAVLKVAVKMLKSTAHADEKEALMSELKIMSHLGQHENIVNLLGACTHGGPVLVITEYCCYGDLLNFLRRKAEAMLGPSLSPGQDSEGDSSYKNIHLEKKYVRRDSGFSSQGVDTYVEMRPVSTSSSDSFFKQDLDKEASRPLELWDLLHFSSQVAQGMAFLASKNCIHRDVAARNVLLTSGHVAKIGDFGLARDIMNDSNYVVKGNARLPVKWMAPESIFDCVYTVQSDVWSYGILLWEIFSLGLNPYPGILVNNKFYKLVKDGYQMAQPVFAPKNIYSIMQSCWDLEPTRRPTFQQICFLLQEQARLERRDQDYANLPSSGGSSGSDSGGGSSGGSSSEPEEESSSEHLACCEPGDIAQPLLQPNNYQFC

Mus musculus [16] = experiment: Antialzheimer activity in 5XFAD mouse assessed as average diameter of claudin-5 blood vessels in Thio-S negative retro spinal cortex at 1200 ppm administered as rodent chow starting from 1.5 months and measured after 4 months by immunolabeling analysis; type: functional; conditions: route po, time 2.5 months, 1825 h
[17] = molecular target: T1, Macrophage colony-stimulating factor 1 receptor (Mus musculus); experiment: In vivo inhibition of CSF1R in wildtype mouse assessed as number of Iba1 positive cells per FOV in subiculum at 1200 ppm administered as rodent chow starting from 1.5 months and measured after 7 months by immunolabeling based confocal microscopic analysis (reference value: 482 to 1085); type: functional; conditions: route po, time 5.5 months
[18] = Effect on Dynll1 gene expression in wildtype mouse hippocampus assessed as percent change in Reads Per kilo base per Million mapped reads at 1200 ppm administered as rodent chow starting from 1.5 months and measured after 7 months by RNA-Seq analysis (reference value: 83.247 to 113.338 %); type: functional; conditions: route po, time 5.5 months, 4015 h
Mus musculus [19] = experiment: Prevention of Fcrls gene upregulation in 5XFAD mouse hippocampus at 1200 ppm administered as rodent chow starting from 1.5 months and measured after 7 months by Nanostring analysis; type: functional, tissue-based; conditions: route po, time 5.5 months
Mus musculus [20] = experiment: Prevention of Nell2 gene downregulation in 5XFAD mouse hippocampus at 1200 ppm administered as rodent chow starting from 1.5 months and measured after 7 months by Nanostring analysis; type: functional, tissue-based; conditions: route po, time 5.5 months
Mus musculus [21] = experiment: Prevention of Gabrb2 gene downregulation in 5XFAD mouse hippocampus at 1200 ppm administered as rodent chow starting from 1.5 months and measured after 7 months by Nanostring analysis; type: functional, tissue-based; conditions: route po, time 5.5 months

Cyclin-dependent kinase 5/CDK5 activator 1, sequence (Q00535 whole entry, canonical isoform): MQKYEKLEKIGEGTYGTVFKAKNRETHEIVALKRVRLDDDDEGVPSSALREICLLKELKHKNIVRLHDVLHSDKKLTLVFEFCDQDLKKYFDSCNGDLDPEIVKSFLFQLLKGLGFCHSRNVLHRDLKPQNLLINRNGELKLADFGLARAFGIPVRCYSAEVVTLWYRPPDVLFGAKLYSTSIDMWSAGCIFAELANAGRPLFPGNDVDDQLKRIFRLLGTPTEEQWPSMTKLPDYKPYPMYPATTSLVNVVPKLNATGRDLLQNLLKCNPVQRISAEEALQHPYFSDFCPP
Cyclin-dependent kinase 5/CDK5 activator 1, sequence (Q15078 whole entry, further chain, canonical isoform): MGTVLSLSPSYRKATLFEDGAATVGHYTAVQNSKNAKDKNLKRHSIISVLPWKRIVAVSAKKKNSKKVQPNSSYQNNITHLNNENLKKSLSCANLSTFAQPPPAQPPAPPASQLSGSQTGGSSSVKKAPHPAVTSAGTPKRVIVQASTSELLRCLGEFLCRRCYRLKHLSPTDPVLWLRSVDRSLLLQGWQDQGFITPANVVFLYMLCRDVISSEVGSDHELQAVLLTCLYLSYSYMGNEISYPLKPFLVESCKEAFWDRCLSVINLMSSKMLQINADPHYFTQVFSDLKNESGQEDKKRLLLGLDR
Receptor tyrosine-protein kinase erbB-4, sequence (Q15303 whole entry): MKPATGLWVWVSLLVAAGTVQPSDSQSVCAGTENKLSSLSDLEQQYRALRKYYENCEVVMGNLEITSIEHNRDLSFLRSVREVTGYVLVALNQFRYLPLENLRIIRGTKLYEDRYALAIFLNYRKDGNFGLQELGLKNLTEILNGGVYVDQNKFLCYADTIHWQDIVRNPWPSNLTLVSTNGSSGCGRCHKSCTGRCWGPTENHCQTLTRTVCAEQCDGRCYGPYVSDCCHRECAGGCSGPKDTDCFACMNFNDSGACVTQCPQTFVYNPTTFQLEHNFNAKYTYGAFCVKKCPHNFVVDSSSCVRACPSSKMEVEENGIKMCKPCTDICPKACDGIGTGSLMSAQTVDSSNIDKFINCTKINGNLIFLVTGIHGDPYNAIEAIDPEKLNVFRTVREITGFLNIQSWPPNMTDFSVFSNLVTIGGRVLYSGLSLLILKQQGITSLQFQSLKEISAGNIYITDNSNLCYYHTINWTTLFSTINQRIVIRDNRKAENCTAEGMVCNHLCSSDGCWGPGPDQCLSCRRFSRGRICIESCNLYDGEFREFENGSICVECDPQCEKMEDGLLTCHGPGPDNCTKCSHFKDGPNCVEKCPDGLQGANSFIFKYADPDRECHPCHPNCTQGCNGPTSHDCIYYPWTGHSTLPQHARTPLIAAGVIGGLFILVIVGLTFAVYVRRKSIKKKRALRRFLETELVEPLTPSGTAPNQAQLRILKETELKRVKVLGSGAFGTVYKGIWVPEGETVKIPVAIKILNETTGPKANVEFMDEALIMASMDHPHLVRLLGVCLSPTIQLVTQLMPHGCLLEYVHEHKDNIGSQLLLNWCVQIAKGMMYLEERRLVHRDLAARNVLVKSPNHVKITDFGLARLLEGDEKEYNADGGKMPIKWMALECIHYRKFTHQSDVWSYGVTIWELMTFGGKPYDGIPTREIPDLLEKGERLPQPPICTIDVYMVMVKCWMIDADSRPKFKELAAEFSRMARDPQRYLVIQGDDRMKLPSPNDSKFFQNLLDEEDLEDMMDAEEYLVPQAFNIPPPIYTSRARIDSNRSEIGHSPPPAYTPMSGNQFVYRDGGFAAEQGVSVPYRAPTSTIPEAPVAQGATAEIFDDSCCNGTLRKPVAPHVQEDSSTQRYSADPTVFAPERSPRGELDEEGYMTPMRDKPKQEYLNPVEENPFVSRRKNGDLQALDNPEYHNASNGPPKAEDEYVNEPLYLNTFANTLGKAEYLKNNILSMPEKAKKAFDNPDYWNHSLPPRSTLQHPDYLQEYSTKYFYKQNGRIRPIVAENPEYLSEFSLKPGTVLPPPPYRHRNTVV
Phosphatidylinositol 4,5-bisphosphate 3-kinase catalytic subunit gamma isoform, sequence (P48736 whole entry, canonical isoform): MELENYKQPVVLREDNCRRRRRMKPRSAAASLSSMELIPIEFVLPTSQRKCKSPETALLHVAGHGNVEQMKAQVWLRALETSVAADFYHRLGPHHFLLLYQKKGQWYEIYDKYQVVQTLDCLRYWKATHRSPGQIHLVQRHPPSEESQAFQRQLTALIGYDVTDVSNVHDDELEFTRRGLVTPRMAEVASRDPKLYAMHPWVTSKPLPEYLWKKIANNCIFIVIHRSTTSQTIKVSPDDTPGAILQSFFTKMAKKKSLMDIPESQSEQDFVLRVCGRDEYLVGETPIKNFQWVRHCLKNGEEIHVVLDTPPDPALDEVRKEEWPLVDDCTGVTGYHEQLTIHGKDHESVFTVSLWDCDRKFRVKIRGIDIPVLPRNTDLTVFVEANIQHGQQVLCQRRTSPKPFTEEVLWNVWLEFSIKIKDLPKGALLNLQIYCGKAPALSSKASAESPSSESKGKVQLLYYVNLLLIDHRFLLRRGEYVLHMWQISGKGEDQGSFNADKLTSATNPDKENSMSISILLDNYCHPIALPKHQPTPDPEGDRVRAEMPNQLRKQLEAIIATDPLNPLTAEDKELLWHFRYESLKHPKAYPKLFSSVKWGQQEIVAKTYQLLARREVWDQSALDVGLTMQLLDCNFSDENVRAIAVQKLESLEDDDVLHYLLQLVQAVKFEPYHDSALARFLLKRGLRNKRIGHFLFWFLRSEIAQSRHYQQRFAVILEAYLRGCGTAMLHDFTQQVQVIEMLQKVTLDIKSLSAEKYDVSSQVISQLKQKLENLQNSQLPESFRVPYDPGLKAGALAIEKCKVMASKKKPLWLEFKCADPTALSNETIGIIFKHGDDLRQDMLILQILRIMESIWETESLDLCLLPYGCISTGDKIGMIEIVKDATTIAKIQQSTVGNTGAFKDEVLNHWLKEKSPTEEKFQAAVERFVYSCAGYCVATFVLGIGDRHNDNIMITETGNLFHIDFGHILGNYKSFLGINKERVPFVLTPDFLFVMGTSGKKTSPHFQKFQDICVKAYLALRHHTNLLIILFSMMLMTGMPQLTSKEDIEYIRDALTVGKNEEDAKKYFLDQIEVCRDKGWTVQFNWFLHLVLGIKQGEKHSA
Serine/threonine-protein kinase Sgk3, sequence (Q96BR1 whole entry): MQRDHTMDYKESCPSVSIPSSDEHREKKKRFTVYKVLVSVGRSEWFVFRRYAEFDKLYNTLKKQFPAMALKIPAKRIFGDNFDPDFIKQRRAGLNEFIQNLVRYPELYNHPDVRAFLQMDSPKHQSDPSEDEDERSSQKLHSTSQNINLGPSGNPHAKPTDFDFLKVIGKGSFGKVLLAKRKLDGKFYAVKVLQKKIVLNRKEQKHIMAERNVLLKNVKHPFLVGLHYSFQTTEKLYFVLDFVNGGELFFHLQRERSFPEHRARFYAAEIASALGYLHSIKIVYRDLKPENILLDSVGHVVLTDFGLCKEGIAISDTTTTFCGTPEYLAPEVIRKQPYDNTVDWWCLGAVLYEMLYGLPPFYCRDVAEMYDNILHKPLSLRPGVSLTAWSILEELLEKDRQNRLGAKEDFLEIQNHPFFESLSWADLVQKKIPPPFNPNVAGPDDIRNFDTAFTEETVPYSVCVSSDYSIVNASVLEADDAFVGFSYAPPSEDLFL
Casein kinase I isoform epsilon, sequence (P49674 whole entry, canonical isoform): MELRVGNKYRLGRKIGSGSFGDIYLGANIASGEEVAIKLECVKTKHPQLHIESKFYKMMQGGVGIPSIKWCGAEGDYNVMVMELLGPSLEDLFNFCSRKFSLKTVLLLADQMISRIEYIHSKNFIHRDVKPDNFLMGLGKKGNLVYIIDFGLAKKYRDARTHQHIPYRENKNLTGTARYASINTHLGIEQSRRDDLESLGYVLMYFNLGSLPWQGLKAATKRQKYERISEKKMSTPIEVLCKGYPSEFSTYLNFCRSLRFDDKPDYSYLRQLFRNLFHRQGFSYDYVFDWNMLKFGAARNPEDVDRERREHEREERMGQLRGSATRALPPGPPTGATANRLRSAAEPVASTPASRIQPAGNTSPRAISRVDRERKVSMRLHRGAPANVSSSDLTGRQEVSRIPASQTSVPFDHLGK
MAP/microtubule affinity-regulating kinase 3, sequence (P27448 whole entry, canonical isoform): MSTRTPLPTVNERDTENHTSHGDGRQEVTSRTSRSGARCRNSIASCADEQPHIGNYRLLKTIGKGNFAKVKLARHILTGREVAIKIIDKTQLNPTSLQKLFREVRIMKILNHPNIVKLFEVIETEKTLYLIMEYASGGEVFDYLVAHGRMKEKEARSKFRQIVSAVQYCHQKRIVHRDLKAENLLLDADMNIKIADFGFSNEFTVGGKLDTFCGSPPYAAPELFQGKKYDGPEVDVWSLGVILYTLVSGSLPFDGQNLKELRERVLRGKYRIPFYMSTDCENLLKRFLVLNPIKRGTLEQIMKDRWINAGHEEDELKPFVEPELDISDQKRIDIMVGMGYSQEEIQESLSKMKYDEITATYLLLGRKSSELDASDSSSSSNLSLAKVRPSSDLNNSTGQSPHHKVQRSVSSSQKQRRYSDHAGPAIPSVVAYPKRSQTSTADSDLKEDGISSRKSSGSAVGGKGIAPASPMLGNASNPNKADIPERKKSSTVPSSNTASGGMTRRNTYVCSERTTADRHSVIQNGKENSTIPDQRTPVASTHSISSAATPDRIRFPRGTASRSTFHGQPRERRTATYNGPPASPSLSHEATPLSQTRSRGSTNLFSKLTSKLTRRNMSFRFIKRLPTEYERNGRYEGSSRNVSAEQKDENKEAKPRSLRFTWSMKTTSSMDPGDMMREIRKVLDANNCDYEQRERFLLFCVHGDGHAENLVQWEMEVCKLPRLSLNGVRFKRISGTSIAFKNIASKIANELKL

Work on `COc1ncc(F)cc1CNc1ccc(Cc2c[nH]c3ncc(C)cc23)c(F)n1` [PLX-5622] yielded an IC50 [1] greater than 1000 nM, an IC50 [2] greater than 1000 nM and an IC50 [3] greater than 1000 nM. The IC50 [4] was greater than 1000 nM, the IC50 [5] was greater than 1000 nM and the IC50 [6] was greater than 1000 nM. It also gave an IC50 [7] greater than 1000 nM, an IC50 [8] greater than 1000 nM and a half-life [9] of 15 h. The Activity (Mus musculus [10]) was 1, the Activity (Mus musculus [11]) was 0.03 meter/s and the Activity (Mus musculus [12]) was 14098.06 pg. The Activity (Mus musculus [13]) was 89.514 pg, the Activity (Mus musculus [14]) was “inactive” and the Activity [15] was 7. The Activity (Mus musculus [16]) was 1.786 um, the Activity [17] was 0 and the Activity [18] was 101.141%. For the same compound, the Activity (Mus musculus [19]) was “Active”, the Activity (Mus musculus [20]) was “Active” and the Activity (Mus musculus [21]) was “Active”.
